Measured values from ChEMBL document CHEMBL4052814, “GNE-781, A Highly Advanced Potent and Selective Bromodomain Inhibitor of Cyclic Adenosine Monophosphate Response Element Binding Protein, Binding Protein (CBP)” (J Med Chem, 2017).
The source made the active and inactive calls. The calls are words filed in the database; no cut-off is given here.

Assays:
[1] = Volume of distribution at steady state in Sprague-Dawley rat at 1 mg/kg, iv or 5 mg/kg, po by LC-MS/MS method; type: ADME, organism-based; conditions: in vivo, read-out: Vdss
Method in brief: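 Male Sprague-Dawley rats, 6–9 weeks old, n=3 per route. Dosing was 1 mg/kg i.v. in PEG400/water 35/65 or 5 mg/kg p.o. in 0.5% methylcellulose/0.2% Tween 80; the p.o. group was fasted overnight. Catheter blood was taken at 0.033–24 h into K2EDTA and processed to plasma. Quantified by LC-MS/MS.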

[2] = Ratio of unbound concentration in rat brain to plasma at 250 mg/kg measured after 3 hrs postdose; type: ADME, organism-based; conditions: read-out: K(p,uu,brain)
[3] = biological target: Bromodomain adjacent to zinc finger domain protein 2B (Homo sapiens, UniProt Q9UIF8); assay: Displacement of biotinylated histone H3K14 peptide ligand from human recombinant His-tagged BAZ2B measured after 10 mins by TR-FRET assay
[4] = biological target: Bromodomain-containing protein 8 (Homo sapiens, UniProt Q9H0E9); assay: Displacement of biotinylated histone H3K14 peptide ligand from recombinant His-tagged BRD8 bromodomain-1 (unknown origin) measured after 10 mins by TR-FRET assay
Peregrin = Peregrin (Homo sapiens, UniProt P55201); assay: Displacement of biotinylated histone H3K14 peptide ligand from human recombinant His-tagged BRPF1 measured after 10 mins by TR-FRET assay
[5] = biological target: Histone acetyltransferase KAT2B (Homo sapiens, UniProt Q92831); assay: Displacement of biotinylated histone H3K14 peptide ligand from human recombinant His-tagged PCAF measured after 10 mins by TR-FRET assay
[6] = biological target: Transcription initiation factor TFIID subunit 1 (Homo sapiens, UniProt P21675); assay: Displacement of biotinylated histone H3K14 peptide ligand from recombinant His-tagged TAF1 bromodomain-2 (unknown origin) measured after 10 mins by TR-FRET assay
[7] = Protein binding in mouse plasma at 5 uM incubated for 4 hrs measured by LC-MS/MS method; type: ADME, cell-free; conditions: read-out: PPB (converted)
[8] = Protein binding in rat plasma at 5 uM incubated for 4 hrs measured by LC-MS/MS method; type: ADME, cell-free; conditions: read-out: PPB (converted)
[9] = Protein binding in dog plasma at 5 uM incubated for 4 hrs measured by LC-MS/MS method; type: ADME, cell-free, Canis lupus familiaris; conditions: read-out: PPB (converted)
[10] = Protein binding in cynomolgus monkey plasma at 5 uM incubated for 4 hrs measured by LC-MS/MS method; type: ADME, cell-free, Macaca fascicularis; conditions: read-out: PPB (converted)
[11] = Clearance in beagle dog at 1 mg/kg, iv or 5 mg/kg, po by LC-MS/MS method; type: ADME, organism-based, Canis lupus familiaris; conditions: in vivo
Method in brief: (§1)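 Non-naïve male beagle dogs, n = 3 per route. Dosed 1 mg/kg i.v. in EtOH/PEG400/water (20/15/65) or 5 mg/kg p.o. in 0.5% methylcellulose, 0.2% Tween 80; oral groups fasted overnight until 4 h post-dose. Peripheral blood taken pre-dose to 24 h and processed to K2EDTA plasma. Analysed by non-validated LC-MS/MS.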

[12] = Half life in Sprague-Dawley rat at 1 mg/kg, iv or 5 mg/kg, po by LC-MS/MS method; type: ADME, organism-based; conditions: in vivo
Method in brief: (§2)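 Male Sprague-Dawley rats, 6–9 weeks, n = 3 per route. Dosed 1 mg/kg i.v. in PEG400/water (35/65) or 5 mg/kg p.o. in 0.5% methylcellulose, 0.2% Tween 80; oral groups fasted overnight until 4 h post-dose. Catheter blood sampled 0.033–24 h into K2EDTA and spun to plasma. Analysed by non-validated LC-MS/MS.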

[13] = Half life in beagle dog at 1 mg/kg, iv or 5 mg/kg, po by LC-MS/MS method; type: ADME, organism-based, Canis lupus familiaris; conditions: in vivo; method in brief: as §1
[14] = Half life in cynomolgus monkey at 1 mg/kg, iv or 5 mg/kg, po by LC-MS/MS method; type: ADME, organism-based, Macaca fascicularis; conditions: in vivo
Method in brief: (§3)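 Non-naïve male cynomolgus monkeys, at least 2 years old, n = 3 per route. Given 1 mg/kg i.v. in EtOH/PEG400/water (20/15/65) or 5 mg/kg p.o. in 0.5% methylcellulose, 0.2% Tween 80; oral groups fasted. Plasma (K2EDTA) collected pre-dose to 24 h. Analysed by non-validated LC-MS/MS.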

[15] = Oral bioavailability in CD-1 mouse at 5 mg/kg by LC-MS/MS method; type: ADME, organism-based; conditions: in vivo
Method in brief: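 Female CD-1 mice, 6–9 weeks, n = 3 per route. Dosed 1 mg/kg i.v. in PEG400/water (35/65) or 5 mg/kg p.o. as a suspension in 0.5% methylcellulose, 0.2% Tween 80. Serial tail-nick blood sampled to 24 h, diluted in EDTA-water. Parent drug measured by non-validated LC-MS/MS after acetonitrile precipitation with an indomethacin internal standard.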

[16] = Oral bioavailability in Sprague-Dawley rat at 5 mg/kg by LC-MS/MS method; type: ADME, organism-based; conditions: in vivo; method in brief: as §2
[17] = Oral bioavailability in cynomolgus monkey at 5 mg/kg by LC-MS/MS method; type: ADME, organism-based, Macaca fascicularis; conditions: in vivo; method in brief: as §3
[18] = Volume of distribution at steady state in beagle dog at 1 mg/kg, iv or 5 mg/kg, po by LC-MS/MS method; type: ADME, organism-based, Canis lupus familiaris; conditions: in vivo, read-out: Vdss
Method in brief: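 Non-naïve male beagle dogs or cynomolgus monkeys, n=3 per route. Dosing was 1 mg/kg i.v. in EtOH/PEG400/water 20/15/65 or 5 mg/kg p.o. in 0.5% methylcellulose/0.2% Tween 80; the p.o. group was fasted overnight. Peripheral blood was taken pre-dose to 24 h into K2EDTA and processed to plasma. Quantified by LC-MS/MS.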

[19] = AUClast in Sprague-Dawley rat at 1 mg/kg, iv or 5 mg/kg, po by LC-MS/MS method; type: ADME, organism-based; conditions: in vivo; method in brief: as §2
[20] = AUClast in beagle dog at 1 mg/kg, iv or 5 mg/kg, po by LC-MS/MS method; type: ADME, organism-based, Canis lupus familiaris; conditions: in vivo; method in brief: as §1
[21] = Antitumor activity against human MOLM16 cells xenografted in C.B-17 SCID beige mouse assessed as tumor growth inhibition at 3 mg/kg administered via oral gavage as bid for 21 days relative to control; type: functional; conditions: read-out: TGI
Method in brief: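 Female C.B-17 SCID.bg mice received 5 million MOLM-16 cells s.c. in HBSS/Matrigel in the right flank. Dosing began at 130–300 mm3: oral gavage BID for 21 days in 0.5% methylcellulose, 0.2% Tween 80, n=10/group. Caliper volumes taken; %TGI computed from the area under the mixed-model spline-fitted curve per day versus vehicle.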

Mus musculus [22] = assay: In vivo inhibition of CBP in human MOLM16 cells xenografted in C.B-17 SCID beige mouse assessed as suppression of MYC transcript levels at 3 mg/kg administered via oral gavage as bid for 21 days measured 2 to 8 hrs post last dose by real time-PCR method; type: functional, organism-based
Mus musculus [23] = assay: Toxicity in C.B-17 SCID beige mouse xenografted with human MOLM-16 cells assessed as decrease in body weight at 3 to 30 mg/kg administered via oral gavage as bid for 21 days measured during compound dosing; conditions: in vivo
CREB-binding protein = CREB-binding protein (Homo sapiens, UniProt Q92793); assay: Inhibition of Halo-tagged histone H3.3 binding to NanoLuc luciferase conjugated human CBP expressed in HEK293 cells after overnight incubation by BRET assay; type: cell-based

Peregrin, sequence (P55201 whole entry): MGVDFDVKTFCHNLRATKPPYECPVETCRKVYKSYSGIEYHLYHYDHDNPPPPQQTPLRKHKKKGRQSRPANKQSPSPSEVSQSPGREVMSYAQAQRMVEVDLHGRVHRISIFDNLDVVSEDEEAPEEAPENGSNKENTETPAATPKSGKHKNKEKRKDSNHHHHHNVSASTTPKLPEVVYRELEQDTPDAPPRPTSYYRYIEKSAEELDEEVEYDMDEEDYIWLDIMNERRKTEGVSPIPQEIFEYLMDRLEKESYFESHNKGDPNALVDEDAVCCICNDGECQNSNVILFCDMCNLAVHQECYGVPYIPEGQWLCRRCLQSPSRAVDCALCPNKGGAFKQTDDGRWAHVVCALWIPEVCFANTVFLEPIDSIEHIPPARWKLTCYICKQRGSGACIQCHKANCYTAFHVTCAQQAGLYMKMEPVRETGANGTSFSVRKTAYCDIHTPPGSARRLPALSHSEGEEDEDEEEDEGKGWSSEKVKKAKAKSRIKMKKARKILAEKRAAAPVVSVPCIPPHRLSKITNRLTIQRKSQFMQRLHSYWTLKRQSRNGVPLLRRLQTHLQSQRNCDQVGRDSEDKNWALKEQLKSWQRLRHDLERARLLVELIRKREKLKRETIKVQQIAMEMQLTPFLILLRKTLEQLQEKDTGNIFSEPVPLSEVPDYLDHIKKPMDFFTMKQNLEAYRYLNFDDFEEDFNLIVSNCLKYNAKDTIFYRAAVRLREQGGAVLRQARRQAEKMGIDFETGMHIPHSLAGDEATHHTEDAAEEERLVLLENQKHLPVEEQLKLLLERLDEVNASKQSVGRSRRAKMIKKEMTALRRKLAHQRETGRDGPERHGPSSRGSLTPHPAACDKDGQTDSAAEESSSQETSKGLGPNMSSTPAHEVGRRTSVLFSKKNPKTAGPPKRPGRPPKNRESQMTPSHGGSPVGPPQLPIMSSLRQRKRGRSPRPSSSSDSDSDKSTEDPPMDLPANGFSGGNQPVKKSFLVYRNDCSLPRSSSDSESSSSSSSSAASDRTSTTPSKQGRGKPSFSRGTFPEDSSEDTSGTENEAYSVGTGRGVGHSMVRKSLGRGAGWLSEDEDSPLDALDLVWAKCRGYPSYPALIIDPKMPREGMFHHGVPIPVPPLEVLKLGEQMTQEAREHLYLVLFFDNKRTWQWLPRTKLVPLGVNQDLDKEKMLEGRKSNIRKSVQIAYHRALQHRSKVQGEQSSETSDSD
Transcription initiation factor TFIID subunit 1, sequence (P21675 whole entry): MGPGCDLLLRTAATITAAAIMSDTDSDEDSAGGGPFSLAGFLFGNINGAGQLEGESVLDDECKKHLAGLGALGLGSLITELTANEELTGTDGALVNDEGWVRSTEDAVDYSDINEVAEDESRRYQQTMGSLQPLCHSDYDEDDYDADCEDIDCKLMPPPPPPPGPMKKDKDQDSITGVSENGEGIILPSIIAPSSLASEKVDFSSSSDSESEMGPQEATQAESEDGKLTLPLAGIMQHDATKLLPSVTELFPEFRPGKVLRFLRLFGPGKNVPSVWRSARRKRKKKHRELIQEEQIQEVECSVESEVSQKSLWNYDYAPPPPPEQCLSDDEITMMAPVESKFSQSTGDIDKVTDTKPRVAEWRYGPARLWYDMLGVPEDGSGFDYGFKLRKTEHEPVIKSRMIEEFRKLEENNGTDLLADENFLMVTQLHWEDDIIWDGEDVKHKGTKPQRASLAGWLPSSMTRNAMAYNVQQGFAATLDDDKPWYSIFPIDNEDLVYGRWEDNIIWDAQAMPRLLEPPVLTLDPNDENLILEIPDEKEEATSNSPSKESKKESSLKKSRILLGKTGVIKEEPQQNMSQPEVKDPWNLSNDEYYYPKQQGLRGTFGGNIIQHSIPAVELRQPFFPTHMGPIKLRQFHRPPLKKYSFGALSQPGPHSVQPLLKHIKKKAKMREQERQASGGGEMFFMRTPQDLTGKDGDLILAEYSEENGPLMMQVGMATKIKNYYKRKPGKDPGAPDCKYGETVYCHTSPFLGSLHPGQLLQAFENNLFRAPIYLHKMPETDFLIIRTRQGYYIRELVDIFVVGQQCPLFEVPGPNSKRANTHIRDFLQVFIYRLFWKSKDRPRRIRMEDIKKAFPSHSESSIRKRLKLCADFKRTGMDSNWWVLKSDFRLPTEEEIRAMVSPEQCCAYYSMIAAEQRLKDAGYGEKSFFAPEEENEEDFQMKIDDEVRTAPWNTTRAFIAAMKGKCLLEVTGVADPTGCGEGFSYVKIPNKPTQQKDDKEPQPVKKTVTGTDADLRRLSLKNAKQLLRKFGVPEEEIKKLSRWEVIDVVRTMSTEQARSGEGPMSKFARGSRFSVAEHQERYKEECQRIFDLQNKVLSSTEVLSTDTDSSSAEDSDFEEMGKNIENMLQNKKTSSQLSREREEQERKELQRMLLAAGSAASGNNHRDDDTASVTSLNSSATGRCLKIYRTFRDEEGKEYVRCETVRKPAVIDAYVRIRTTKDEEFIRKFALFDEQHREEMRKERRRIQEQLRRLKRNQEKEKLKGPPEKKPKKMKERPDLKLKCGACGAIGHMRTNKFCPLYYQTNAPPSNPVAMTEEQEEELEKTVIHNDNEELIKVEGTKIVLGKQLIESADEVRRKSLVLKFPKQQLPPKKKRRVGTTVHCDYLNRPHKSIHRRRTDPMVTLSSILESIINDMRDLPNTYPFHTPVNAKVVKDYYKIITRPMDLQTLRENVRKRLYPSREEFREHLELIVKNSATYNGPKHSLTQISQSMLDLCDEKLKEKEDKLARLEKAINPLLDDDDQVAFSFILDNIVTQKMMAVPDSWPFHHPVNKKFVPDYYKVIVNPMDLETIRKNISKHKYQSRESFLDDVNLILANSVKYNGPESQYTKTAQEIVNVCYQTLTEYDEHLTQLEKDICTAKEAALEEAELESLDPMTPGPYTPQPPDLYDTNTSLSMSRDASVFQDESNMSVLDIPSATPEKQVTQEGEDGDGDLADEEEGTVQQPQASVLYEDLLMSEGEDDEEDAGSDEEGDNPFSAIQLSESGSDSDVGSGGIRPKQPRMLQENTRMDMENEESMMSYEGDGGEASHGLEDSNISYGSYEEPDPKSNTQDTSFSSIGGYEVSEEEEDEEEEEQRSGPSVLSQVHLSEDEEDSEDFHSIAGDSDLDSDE
Histone acetyltransferase KAT2B, sequence (Q92831 whole entry): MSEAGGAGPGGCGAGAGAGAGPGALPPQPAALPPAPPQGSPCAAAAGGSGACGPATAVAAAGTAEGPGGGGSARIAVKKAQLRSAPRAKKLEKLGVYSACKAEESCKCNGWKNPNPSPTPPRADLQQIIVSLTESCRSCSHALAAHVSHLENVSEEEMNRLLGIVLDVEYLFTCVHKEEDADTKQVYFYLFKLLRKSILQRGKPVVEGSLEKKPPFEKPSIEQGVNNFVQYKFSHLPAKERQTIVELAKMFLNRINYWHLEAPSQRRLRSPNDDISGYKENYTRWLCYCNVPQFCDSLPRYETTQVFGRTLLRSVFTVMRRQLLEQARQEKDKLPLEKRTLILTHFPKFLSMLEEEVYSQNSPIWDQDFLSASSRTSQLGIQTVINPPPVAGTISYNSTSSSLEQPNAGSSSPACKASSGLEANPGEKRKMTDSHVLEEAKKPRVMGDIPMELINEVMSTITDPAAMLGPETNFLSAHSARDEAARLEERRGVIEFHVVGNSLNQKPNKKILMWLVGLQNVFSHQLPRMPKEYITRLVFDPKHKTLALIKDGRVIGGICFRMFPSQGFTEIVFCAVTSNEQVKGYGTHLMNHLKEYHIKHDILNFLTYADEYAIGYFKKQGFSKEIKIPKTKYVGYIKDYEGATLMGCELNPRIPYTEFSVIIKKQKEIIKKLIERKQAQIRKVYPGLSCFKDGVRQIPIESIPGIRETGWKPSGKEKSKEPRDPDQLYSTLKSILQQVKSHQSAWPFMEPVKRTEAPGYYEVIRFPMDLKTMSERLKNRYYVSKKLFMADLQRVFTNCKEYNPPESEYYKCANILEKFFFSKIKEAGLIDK

| Vd [1] [L/kg] | Kp uu at 3 h [2] | IC50 [3] [µM] | IC50 [4] [µM] | IC50 (Peregrin) [µM] | IC50 [5] [µM] | IC50 [6] [µM] | fraction unbound at 4 h, 5 µM [7] | fraction unbound at 4 h, 5 µM [8] | fraction unbound at 4 h, 5 µM [9] | fraction unbound at 4 h, 5 µM [10] | clearance [11] [mL/min/kg] | half-life [12] [h] | half-life [13] [h] | half-life [14] [h] | bioavailability [15] [%] | bioavailability [16] [%] | bioavailability [17] [%] | Vd [18] [L/kg] | AUC(0-t) [19] [µM·h] | SMILES | further results |
| --- | --- | --- | --- | --- | --- | --- | --- | --- | --- | --- | --- | --- | --- | --- | --- | --- | --- | --- | --- | --- | --- |
| 0.64 | 0.02 | > 18 | > 20 | 4.6 | > 20 | > 20 | 0.06 | 0.06 | 0.23 | 0.22 | 4.8 | 3.7 | 4.7 | 0.72 | 73 | 37 | 28 | 1.5 | 16 | CNC(=O)N1CCc2c(c(N3CCCc4cc(-c5cnn(C)c5)c(C(F)F)cc43)nn2C2CCOCC2)C1 | AUC(0-t) [20]: 44 µM·h; inhibition in vivo at 3 mg/kg [21]: 73%; inhibition (Mus musculus [22]): Active; %max (Mus musculus [23]): 3.7% |
| 0.81 | 0.43 | > 20 | > 20 | > 20 | > 20 | > 20 | 0.08 | 0.12 | 0.19 | 0.21 | 4.6 | 0.66 | 4.2 | 2.8 | 72 | 93 | 39 | 1 | 9.4 | CC(=O)N1CCc2c(c(N3CCCc4cc(-c5cnn(C)c5)c(C(F)F)cc43)nn2C2CCOCC2)C1 | IC50 (CREB-binding protein): 0.012 µM; AUC(0-t) [20]: 31 µM·h |
